According to ChEMBL document CHEMBL1151261, “Antineoplastic agents. 509: synthesis of fluorcombstatin phosphate and related 3-halostilbenes(1)” (J Nat Prod, 2005):
Values after ≈ are worked out from the molar mass of the structure shown.

Columns and labels:
[1] = system: SF-268; experiment: Cytotoxicity against human SF268 cells after 48 hrs by sulforhodamine B assay; assay type: functional; conditions: SF-268, 48 h
Method in brief: (§1)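 Human tumor lines exposed to compound for 48 h, then fixed with trichloroacetic acid and stained with sulforhodamine B (NCI standard protocol); optical density read on a microplate reader. GI50 is the concentration giving a 50% reduction in net protein increase, calculated from optical density data.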

[2] = system: DU-145; experiment: Cytotoxicity against human DU145 cells after 48 hrs by sulforhodamine B assay; assay type: functional; conditions: DU-145, 48 h; method in brief: as §1
[3] = system: P388; experiment: Cytotoxicity against mouse P388 cells after 48 hrs by Coulter particle counting; conditions: P388, 48 h, read-out: ED50 (the source's name)
[4] = system: NCI-H460; experiment: Cytotoxicity against human NCI-H460 cells after 48 hrs by sulforhodamine B assay; assay type: functional; conditions: NCI-H460, 48 h; method in brief: as §1
[5] = system: BXPC-3; experiment: Cytotoxicity against human BxPC3 cells after 48 hrs by sulforhodamine B assay; assay type: functional; conditions: BXPC-3, 48 h; method in brief: as §1
[6] = system: KM-20L2; experiment: Cytotoxicity against human KM20L2 cells after 48 hrs by sulforhodamine B assay; assay type: functional; conditions: KM-20L2, 48 h; method in brief: as §1
[7] = system: MCF7; experiment: Cytotoxicity against human MCF7 cells after 48 hrs by sulforhodamine B assay; assay type: functional; conditions: MCF7, 48 h; method in brief: as §1
[8] = Displacement of [3H]colchicine from tubulin
Method in brief: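 [3H]colchicine binding with 1.0 μM tubulin, 5.0 μM [3H]colchicine and inhibitor at 1.0 μM.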

[9] = system: Neisseria gonorrhoeae; experiment: Antimicrobial activity against Neisseria gonorrhoeae ATCC 49226 after 24 hrs by broth microdilution assay; assay type: functional; conditions: ATCC 49226, 24 h
Method in brief: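 Neisseria tested by NCCLS broth microdilution in gonococcal typing broth. Final inoculum about 5×10^5 CFU/mL; 2-fold compound dilutions from DMSO; DMSO turbidity control; 37 °C with 5% CO₂ without agitation, 24 h. MIC = lowest concentration with no visible growth.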

Compound	GI50 [1] [ng/mL]	GI50 [2] [ng/mL]	EC50 [3] [µg/mL]	GI50 [4] [ng/mL]	GI50 [5] [µg/mL]	GI50 [6] [µg/mL]	GI50 [7] [ng/mL]	Activity [8] [%]	MIC [9] [µg/mL]
COc1ccc(/C=C\c2cc(O)c(OC)c(OC)c2)cc1N	40 (≈ 0.133 µM)	35 (≈ 0.116 µM)	0.0174 (≈ 0.0577 µM)	30 (≈ 0.0996 µM)	0.37 (≈ 1.23 µM)	0.39 (≈ 1.29 µM)	60 (≈ 0.199 µM)	–	–
COc1ccc(/C=C\c2cc(F)c(OC)c(OC)c2)cc1OP(=O)([O-])[O-].[Li+].[Li+]	4	4.3	0.019	3.9	0.49	> 1	3.8	–	–
COc1ccc(/C=C\c2cc(OC)c(OC)c(OC)c2)cc1O [COMBRETASTATIN A4]	< 1	0.8 (≈ 0.00253 µM)	0.0003 (≈ 0.000948 µM)	0.6 (≈ 0.0019 µM)	0.39 (≈ 1.23 µM)	0.061 (≈ 0.193 µM)	–	81	–
COc1ccc(/C=C\c2cc(O)c(OC)c(OC)c2)cc1N.Cl	2.2	12	0.0289	35	1	1.3	< 10	–	–
COc1ccc(/C=C\c2cc(F)c(OC)c(OC)c2)cc1OP(=O)([O-])[O-].[Na+].[Na+]	5.1	3.6	0.0298	9.4	0.59	1.5	4.4	–	16
COc1ccc(/C=C\c2cc(Br)c(OC)c(OC)c2)cc1OP(=O)([O-])[O-].[Cs+].[Cs+]	6.4	7.9	< 0.01	6.6	0.15	0.48	4.4	–	–
COc1cc(/C=C\c2ccc(OC)c(OP(=O)([O-])[O-])c2OP(=O)([O-])[O-])cc(OC)c1OC.[Na+].[Na+].[Na+].[Na+]	36	34	< 0.01	38	1.5	0.53	24	–	–
COc1ccc(/C=C\c2cc(F)c(OC)c(OC)c2)cc1OP(=O)([O-])[O-].[K+].[K+]	3.9	3.7	0.0074	4.3	0.548	> 1	4	–	–
COc1ccc(/C=C\c2cc(N)c(OC)c(OC)c2)cc1N	76 (≈ 0.253 µM)	44 (≈ 0.146 µM)	0.036 (≈ 0.12 µM)	14 (≈ 0.0466 µM)	0.053 (≈ 0.176 µM)	0.03 (≈ 0.0999 µM)	< 10	–	–
